Common to all, as to type: nucleic-acid assay
For test [1], the target named is Nucleic Acid. Nature of the test: Binding affinity to minor groove region of DNA.
The subject of test [2] is Nucleic Acid. Description: Displacement of ethidium bromide from DNA ATAT region by […] analysis. In a few lines:
(§1)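 CSI microarray of hairpinned dsDNA probes covering all 9 bp permutations. The array was incubated 1 h with 6 μM EtBr in binding buffer (100mM NaCl, 100mM Tris pH 8.0). Unlabeled ligand (3 μM) was then added to the EtBr solution for a further 1 h to reach equilibrium. Per-feature ratio of displaced to undisplaced EtBr fluorescence, expressed as FD = 1−(1−Rseq)/(1−RMax).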

Test [3] deals with Nucleic Acid. Description: Displacement of ethidium bromide from DNA ATAA region by […] analysis. Put shortly: as §1
The subject of test [4] is Nucleic Acid. Nature of the test: Displacement of ethidium bromide from DNA TAAA region by […] analysis. In a few lines:
as §1

The test system of test [5] is Nucleic Acid. Description: Displacement of ethidium bromide from DNA AAAT region by […] analysis. In a few lines:
as §1

In test [6] the test system is Nucleic Acid. Description: Displacement of ethidium bromide from DNA AATA region by […] analysis. Put shortly:
as §1

In test [7] the test system is Nucleic Acid. Nature of the test: Displacement of ethidium bromide from DNA ATTA region by […] analysis. Put shortly: as §1
The test system of test [8] is Nucleic Acid. Description: Displacement of ethidium bromide from DNA TTAA region by […] analysis. Put shortly: as §1
Test [9] has as its system Nucleic Acid. Nature of the test: Displacement of ethidium bromide from DNA TATTAGA region at 3 uM by […] analysis. Put shortly: as §1
Test [10] has as its system Nucleic Acid. Nature of the test: Displacement of ethidium bromide from DNA TATA region by […] analysis. Put shortly:
as §1

Test [11] deals with Nucleic Acid. Description: Displacement of ethidium bromide from minor groove region of DNA at 3 uM by […] analysis. In a few lines: as §1
The test system of test [12] is Nucleic Acid. Description: Displacement of ethidium bromide from DNA AAAA region by […] analysis. Put shortly:
as §1

The subject of test [13] is Nucleic Acid. Nature of the test: Displacement of ethidium bromide from DNA TGAATAA region at 3 uM by […] analysis. In a few lines:
as §1

The subject of test [14] is Nucleic Acid. Description: Displacement of ethidium bromide from DNA TAGAATA region at 3 uM by […] analysis. Put shortly:
as §1

Results on 1 molecule are retold here after ChEMBL document CHEMBL1151927, “CSI-FID: high throughput label-free detection of DNA binding molecules” (Bioorg Med Chem Lett, 2009).

Calls of active or inactive are those of the source. The calls are words filed in the database; no cut-off is given here.

What is called Kd is the concentration at which binding is half-saturated. Higher therefore signals a looser complex. The molecule `Cn1cc(NC(=O)c2cc(NC(=O)CNC(=N)N)cn2C)cc1C(=O)NCCC(=N)N` [NETROPSIN] gave a dissociation constant Kd at Nucleic Acid [1] of 1 nM. Further, the outcome in the test with Nucleic Acid [2], with Nucleic Acid [3], in the test with Nucleic Acid [4], in the test with Nucleic Acid [5], in the test on Nucleic Acid [6] and with Nucleic Acid [7] was Active. Also, the result in the test with Nucleic Acid [8], in the test with Nucleic Acid [9], in the test with Nucleic Acid [10], in the test with Nucleic Acid [11], with Nucleic Acid [12] and with Nucleic Acid [13] was Active. The outcome in the test with Nucleic Acid [14] was Active.
